# Results: ChEMBL document CHEMBL4145654, “Structure-Based Discovery of CF53 as a Potent and Orally Bioavailable Bromodomain and Extra-Terminal (BET) Bromodomain Inhibitor” (J Med Chem, 2018)
# Key:
# [1] = molecular target: Protein polybromo-1 (Homo sapiens, UniProt Q86U86); experiment: Binding affinity to human PBRM1 bromodomain 5 (S645 to D766 residues) expressed in bacterial expression system by BROMOScan assay
# [2] = species: Homo sapiens; experiment: Selectivity index, ratio of Kd for human EP300 (A1040 to G1161 residues) to Kd for human BRD3 bromodomain 2 (G306 to P416 residues)
# [3] = species: Homo sapiens; experiment: Selectivity index, ratio of Kd for human CREBBP (R1081 to G1197 residues) to Kd for human BRD3 bromodomain 1 (P24 to E144 residues)
# [4] = molecular target: Chromatin remodeling regulator CECR2 (Homo sapiens, UniProt Q9BXF3); experiment: Binding affinity to human CECR2 (P423 to D543 residues) expressed in bacterial expression system by BROMOscan assay
# [5] = Apparent volume of distribution in Balb/c mouse at 5 mg/kg, iv by LC-MS/MS analysis; format: ADME, organism-based; conditions: in vivo, read-out: Vz
# In short: (§1)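 Balb/c mice dosed iv at 5.0 mg/kg or po at 25 mg/kg, compound in vehicle of 20% (v/v) PCP and 70% (v/v) PBS. Serial blood samples taken at 0, 5, 15, 30 min and 1, 2, 4, 6, 8, 24 h. Plasma obtained by centrifugation and stored at −80 °C. Analysis by LC-MS/MS, positive-ion MRM. Parameters from noncompartmental analysis.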
# [6] = molecular target: SWI/SNF-related matrix-associated actin-dependent regulator of chromatin subfamily A member 2 (Homo sapiens, UniProt P51531); experiment: Binding affinity to human SMARCA2 (S1377 to Q1486 residues) expressed in bacterial expression system by BROMOScan assay
# Sequence of SWI/SNF-related matrix-associated actin-dependent regulator of chromatin subfamily A member 2 (P51531 whole entry, the tested form may be a part): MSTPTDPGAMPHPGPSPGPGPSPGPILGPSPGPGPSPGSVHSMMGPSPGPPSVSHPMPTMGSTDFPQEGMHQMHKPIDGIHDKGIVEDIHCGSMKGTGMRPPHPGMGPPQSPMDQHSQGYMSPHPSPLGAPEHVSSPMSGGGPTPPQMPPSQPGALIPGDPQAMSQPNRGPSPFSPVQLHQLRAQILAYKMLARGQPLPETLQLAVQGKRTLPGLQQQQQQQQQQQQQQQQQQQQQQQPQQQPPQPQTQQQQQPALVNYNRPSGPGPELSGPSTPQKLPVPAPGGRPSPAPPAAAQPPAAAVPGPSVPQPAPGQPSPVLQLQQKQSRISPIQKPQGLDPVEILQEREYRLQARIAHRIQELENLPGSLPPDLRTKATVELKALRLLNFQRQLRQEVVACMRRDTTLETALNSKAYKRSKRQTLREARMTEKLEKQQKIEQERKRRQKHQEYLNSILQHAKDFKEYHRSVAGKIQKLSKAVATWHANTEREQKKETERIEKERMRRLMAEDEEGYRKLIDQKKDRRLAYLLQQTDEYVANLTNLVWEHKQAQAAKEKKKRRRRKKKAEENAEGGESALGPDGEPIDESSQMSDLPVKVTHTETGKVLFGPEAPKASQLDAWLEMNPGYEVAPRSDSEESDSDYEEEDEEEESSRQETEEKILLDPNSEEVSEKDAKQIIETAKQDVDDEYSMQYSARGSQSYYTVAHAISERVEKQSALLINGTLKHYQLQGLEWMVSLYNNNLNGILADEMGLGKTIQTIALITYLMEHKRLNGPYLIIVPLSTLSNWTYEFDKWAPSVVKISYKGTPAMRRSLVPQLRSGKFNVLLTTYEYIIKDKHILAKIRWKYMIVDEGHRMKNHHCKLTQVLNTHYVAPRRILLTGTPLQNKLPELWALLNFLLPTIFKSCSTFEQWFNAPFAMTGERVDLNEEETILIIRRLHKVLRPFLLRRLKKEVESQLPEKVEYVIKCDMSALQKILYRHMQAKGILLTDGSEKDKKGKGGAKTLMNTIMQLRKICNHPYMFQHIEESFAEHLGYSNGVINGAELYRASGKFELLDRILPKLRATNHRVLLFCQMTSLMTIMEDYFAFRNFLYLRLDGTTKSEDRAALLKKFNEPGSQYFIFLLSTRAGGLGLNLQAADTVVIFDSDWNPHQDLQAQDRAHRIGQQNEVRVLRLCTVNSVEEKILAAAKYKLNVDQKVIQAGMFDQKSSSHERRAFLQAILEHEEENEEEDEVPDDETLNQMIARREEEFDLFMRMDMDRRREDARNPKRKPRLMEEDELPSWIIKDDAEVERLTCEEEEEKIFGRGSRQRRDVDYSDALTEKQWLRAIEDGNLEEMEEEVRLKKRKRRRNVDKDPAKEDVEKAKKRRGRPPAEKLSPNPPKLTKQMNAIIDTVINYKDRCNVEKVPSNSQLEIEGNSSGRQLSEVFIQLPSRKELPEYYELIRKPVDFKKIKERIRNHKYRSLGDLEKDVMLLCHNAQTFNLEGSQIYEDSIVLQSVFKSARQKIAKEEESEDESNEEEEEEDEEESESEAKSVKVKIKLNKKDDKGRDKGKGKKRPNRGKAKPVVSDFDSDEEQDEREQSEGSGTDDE
# [7] = molecular target: Bromodomain adjacent to zinc finger domain protein 2B (Homo sapiens, UniProt Q9UIF8); experiment: Binding affinity to human BAZ2B (S2054 to S2168 residues) expressed in bacterial expression system by BROMOScan assay
# Sequence of Bromodomain adjacent to zinc finger domain protein 2B (Q9UIF8 whole entry, the tested form may be a part): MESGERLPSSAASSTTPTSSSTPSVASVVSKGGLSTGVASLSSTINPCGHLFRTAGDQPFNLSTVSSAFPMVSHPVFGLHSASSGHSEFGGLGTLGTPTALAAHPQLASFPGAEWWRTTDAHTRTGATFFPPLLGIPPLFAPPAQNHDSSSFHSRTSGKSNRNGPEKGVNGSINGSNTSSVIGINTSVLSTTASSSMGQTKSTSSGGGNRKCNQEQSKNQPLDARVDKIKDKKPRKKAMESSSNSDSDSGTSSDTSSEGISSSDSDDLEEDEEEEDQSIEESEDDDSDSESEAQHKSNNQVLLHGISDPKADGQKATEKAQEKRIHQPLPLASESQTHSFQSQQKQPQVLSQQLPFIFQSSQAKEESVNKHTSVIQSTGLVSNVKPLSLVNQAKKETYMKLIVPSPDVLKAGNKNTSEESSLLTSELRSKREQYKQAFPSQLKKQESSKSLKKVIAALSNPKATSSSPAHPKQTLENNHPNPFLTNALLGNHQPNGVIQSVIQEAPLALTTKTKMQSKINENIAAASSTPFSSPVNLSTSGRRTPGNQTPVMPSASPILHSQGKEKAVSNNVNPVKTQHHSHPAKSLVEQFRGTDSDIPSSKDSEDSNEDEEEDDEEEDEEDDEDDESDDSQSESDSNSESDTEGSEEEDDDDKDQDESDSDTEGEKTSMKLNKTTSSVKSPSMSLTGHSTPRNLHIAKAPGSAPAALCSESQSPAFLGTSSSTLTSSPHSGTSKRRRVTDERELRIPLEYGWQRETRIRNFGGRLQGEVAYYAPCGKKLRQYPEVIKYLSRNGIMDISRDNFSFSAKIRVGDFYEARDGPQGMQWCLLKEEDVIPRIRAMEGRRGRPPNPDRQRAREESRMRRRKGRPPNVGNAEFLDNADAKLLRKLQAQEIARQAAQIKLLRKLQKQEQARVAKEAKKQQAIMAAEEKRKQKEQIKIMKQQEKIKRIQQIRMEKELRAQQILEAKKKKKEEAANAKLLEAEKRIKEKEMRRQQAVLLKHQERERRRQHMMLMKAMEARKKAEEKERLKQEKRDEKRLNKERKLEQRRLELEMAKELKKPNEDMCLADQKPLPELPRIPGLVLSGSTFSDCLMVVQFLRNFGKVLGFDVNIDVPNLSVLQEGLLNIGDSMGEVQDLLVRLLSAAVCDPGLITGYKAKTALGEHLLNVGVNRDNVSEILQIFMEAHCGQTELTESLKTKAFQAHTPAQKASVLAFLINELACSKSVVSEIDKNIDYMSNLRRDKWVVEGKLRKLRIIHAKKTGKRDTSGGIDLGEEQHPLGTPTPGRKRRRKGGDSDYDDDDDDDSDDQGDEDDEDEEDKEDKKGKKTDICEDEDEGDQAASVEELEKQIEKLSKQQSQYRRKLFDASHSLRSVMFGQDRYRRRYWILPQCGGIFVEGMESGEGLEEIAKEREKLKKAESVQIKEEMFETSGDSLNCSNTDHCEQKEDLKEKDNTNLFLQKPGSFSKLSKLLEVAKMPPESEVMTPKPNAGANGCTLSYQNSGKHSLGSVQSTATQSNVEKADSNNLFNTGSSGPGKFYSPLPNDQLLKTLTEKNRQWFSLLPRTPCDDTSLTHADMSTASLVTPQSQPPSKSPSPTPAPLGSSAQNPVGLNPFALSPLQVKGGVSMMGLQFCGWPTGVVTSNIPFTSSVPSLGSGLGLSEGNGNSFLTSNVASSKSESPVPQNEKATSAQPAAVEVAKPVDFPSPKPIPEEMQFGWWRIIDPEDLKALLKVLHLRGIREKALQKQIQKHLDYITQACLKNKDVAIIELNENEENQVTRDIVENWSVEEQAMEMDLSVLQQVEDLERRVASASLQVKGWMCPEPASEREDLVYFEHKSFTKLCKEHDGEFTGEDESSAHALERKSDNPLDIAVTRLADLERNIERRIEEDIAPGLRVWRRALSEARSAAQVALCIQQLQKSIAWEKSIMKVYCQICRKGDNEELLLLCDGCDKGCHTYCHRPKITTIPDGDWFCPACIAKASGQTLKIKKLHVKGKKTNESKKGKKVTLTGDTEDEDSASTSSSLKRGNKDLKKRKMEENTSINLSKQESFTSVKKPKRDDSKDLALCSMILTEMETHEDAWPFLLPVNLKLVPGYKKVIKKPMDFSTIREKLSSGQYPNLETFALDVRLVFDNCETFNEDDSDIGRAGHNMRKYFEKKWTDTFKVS
# [8] = Plasma concentration in SCID mouse xenografted with human MDA-MB-231 cells at 50 mg/kg administered via oral gavage measured after 6 hrs; format: ADME, organism-based
# In short: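 SCID mice carrying MDA-MB-231 tumors dosed orally at 50 mg/kg. Plasma drug level determined by LC-MS/MS (positive-ion MRM, C18 column, formic acid/acetonitrile gradient). Value is the mean from two mice per time point.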
# [9] = molecular target: Bromodomain-containing protein 8 (Homo sapiens, UniProt Q9H0E9); experiment: Inhibition of BRD8 bromodomain 1 (unknown origin) by BROMOScan assay
# Sequence of Bromodomain-containing protein 8 (Q9H0E9 whole entry): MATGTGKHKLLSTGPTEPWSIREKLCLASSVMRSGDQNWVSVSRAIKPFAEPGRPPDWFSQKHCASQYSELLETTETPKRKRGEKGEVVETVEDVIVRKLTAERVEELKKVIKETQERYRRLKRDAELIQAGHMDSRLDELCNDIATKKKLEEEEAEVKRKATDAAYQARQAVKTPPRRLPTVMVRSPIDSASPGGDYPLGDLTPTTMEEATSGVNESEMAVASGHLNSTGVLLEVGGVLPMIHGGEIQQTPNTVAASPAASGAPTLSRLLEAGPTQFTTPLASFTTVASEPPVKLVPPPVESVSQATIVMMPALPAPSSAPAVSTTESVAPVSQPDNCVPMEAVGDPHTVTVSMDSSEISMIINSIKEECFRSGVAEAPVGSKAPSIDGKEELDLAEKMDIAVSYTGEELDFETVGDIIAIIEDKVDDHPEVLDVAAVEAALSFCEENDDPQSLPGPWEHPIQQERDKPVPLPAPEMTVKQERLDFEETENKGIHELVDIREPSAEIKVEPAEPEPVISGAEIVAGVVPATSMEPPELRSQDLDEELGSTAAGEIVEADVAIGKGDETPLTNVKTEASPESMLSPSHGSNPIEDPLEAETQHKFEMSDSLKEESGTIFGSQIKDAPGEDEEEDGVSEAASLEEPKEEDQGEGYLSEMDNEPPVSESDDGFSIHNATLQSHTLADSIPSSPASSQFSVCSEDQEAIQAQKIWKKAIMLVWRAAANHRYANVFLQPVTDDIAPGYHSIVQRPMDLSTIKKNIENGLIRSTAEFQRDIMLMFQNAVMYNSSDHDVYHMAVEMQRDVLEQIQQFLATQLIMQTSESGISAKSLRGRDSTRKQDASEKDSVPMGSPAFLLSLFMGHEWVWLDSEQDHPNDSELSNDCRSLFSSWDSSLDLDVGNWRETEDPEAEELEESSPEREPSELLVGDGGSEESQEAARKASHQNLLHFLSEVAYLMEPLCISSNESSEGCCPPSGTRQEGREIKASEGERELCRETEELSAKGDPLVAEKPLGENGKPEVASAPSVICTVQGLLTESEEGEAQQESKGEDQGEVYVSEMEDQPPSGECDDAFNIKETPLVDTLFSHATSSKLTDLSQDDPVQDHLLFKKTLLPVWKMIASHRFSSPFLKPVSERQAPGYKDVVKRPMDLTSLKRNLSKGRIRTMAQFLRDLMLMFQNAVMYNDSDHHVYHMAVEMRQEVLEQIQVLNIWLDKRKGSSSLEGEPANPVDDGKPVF
# [10] = tested on: RS4-11; experiment: Antitumor activity against human RS4:11 cells xenografted in SCID mouse assessed as tumor growth inhibition at 25 mg/kg administered via oral gavage measured on day 35; format: functional; conditions: RS4-11, po, 840 h, read-out: TGI
# In short: (§2)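 SCID mice were implanted subcutaneously on the dorsal side with 5 × 10⁶ MDA-MB-231 or RS4;11 cells in 50% Matrigel, one tumor per mouse. At ca. 100 mm3, mice were randomized to treatment or vehicle groups and dosed by oral gavage. Tumor volume = L × W²/2. Body weight change tracked. p values by two-tailed unpaired t-test.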
# [11] = tested on: Mus musculus; experiment: Cmax in Balb/c mouse at 25 mg/kg, po by LC-MS/MS analysis; format: ADME, organism-based; parameters: dose 25 mg/kg, route oral; conditions: in vivo; in short: as §1
# [12] = molecular target: CREB-binding protein (Homo sapiens, UniProt Q92793); experiment: Binding affinity to human CREBBP (R1081 to G1197 residues) expressed in bacterial expression system by BROMOscan assay
# [13] = tested on: MDA-MB-231; experiment: Antitumor activity against human MDA-MB-231 cells xenografted in SCID mouse assessed as tumor growth inhibition at 25 mg/kg administered via oral gavage measured on day 44; format: functional; conditions: MDA-MB-231, po, 1056 h, read-out: TGI; in short: as §2
# [14] = Oral bioavailability in Balb/c mouse at 25 mg/kg by LC-MS/MS analysis; format: ADME, organism-based; conditions: in vivo; in short: as §1
# [15] = molecular target: Histone acetyltransferase p300 (Homo sapiens, UniProt Q09472); experiment: Binding affinity to human EP300 (A1040 to G1161 residues) expressed in bacterial expression system by BROMOScan assay
# [16] = tested on: MOLM-13; experiment: Growth inhibition of human MOLM13 cells after 4 days by WST-8 assay; format: functional, cell-based; conditions: MOLM-13, 96 h
# In short: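 Leukemia cells, used within 3 months of thaw, were seeded at 10 000 cells/well and exposed to serially diluted compound in culture medium for 4 days. WST-8 reagent was added at 10% (v/v) final for 1−3 h, and absorbance was read at 450 nm. Readings were normalized to DMSO-treated cells, and the IC50 was fitted by nonlinear regression.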
# [17] = Drug uptake in tumor of SCID mouse xenografted with human MDA-MB-231 cells at 50 mg/kg administered via oral gavage measured after 6 hrs; format: ADME, organism-based, Neoplasm; conditions: read-out: Drug uptake
# In short: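 Limited PK in SCID mice bearing MDA-MB-231 tumors, 50 mg/kg given by oral gavage. Plasma and tumor tissue drug levels measured at two time points per compound. Values are the mean of two mice/tumors per time point.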
# [18] = molecular target: Bromodomain testis-specific protein (Homo sapiens, UniProt Q58F21); experiment: Binding affinity to human BRDT bromodomain 1 (N21 to E137 residues) expressed in bacterial expression system by BROMOscan assay
# [19] = molecular target: Bromodomain-containing protein 9 (Homo sapiens, UniProt Q9H8M2); experiment: Binding affinity to human BRD9 (R130 to V259 residues) expressed in bacterial expression system by BROMOScan assay
# [20] = species: Homo sapiens; experiment: Selectivity index, ratio of Kd for human CREBBP (R1081 to G1197 residues) to Kd for human BRDT bromodomain 2 (K250 to E382 residues)
# [21] = species: Homo sapiens; experiment: Selectivity index, ratio of Kd for human CREBBP (R1081 to G1197 residues) to Kd for human BRDT bromodomain 1 (N21 to E137 residues)
# [22] = species: Homo sapiens; experiment: Selectivity index, ratio of Kd for human EP300 (A1040 to G1161 residues) to Kd for human BRD4 bromodomain 2 (K333 to E460 residues)
# [23] = molecular target: Bromodomain-containing protein 7 (Homo sapiens, UniProt Q9NPI1); experiment: Binding affinity to human BRD7 (L125 to R254 residues) expressed in bacterial expression system by BROMOScan assay
smiles,measurement,setting,value
COc1cc2c(cc1-c1c(C)noc1C)[nH]c1nc(C)nc(Nc3cc(C4CC4)nn3C)c12,Kd,[1],> 5000 nM
same,Selectivity Index,[2],> 50
same,Selectivity Index,[3],> 20
same,Kd,[4],570 nM
same,Vd,[5],0.83 L/kg
same,Kd,[6],> 5000 nM
same,Kd,[7],> 5000 nM
same,concentration at 6 h,[8],7360 ng/mL
same,Kd,[9],> 5000 nM
same,inhibition in vivo at 25 mg/kg,[10],49.3%
same,Cmax,[11],6400 ng/mL
same,Kd,[12],47 nM
same,inhibition in vivo at 25 mg/kg,[13],67.6%
same,bioavailability,[14],71.3%
same,Kd,[15],110 nM
same,IC50,[16],7 nM
same,concentration at 6 h,[17],3670 ng/g
same,Kd,[18],2 nM
same,Kd,[19],> 5000 nM
same,Selectivity Index,[20],> 20
same,Selectivity Index,[21],> 20
same,Selectivity Index,[22],> 50
same,Kd,[23],> 5000 nM
